Test results taken from ChEMBL document CHEMBL4814013, “Scaffold repurposing of fendiline: Identification of potent KRAS plasma membrane localization inhibitors” (Eur J Med Chem, 2021).
pIC50: −log10 of the molar value. Active and inactive are the calls of the source. No cut-off for these calls is given here.

Experiments:
[1] = system: MDCK; assay: Inhibition of ASM in dog MDCK cells co-expressing recombinant full length mGFP-tagged KRAS G12V mutant and mCherry-CAAX assessed as reduction in plasma membrane localization of KRAS mutant incubated for 48 hrs by confocal microscopic analysis relative to control; format: cell membranes; conditions: Canis lupus familiaris
How it was run: (§1)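 MDCK cells stably co-expressing mGFP-KRAS G12V or mGFP-LactC2 with mCherry-CAAX (HRAS 179–189 C181S/C184S) grown on coverslips in DMEM/10% FBS. Treated 48 h with 0.1% DMSO or graded drug, fixed in 4% paraformaldehyde, then quantitative confocal imaging. Mislocalization scored as the Manders fraction of mCherry-CAAX co-localizing with the GFP probe. IC50 and Emax from three independent experiments.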

[2] = Inhibition of ASM in dog MDCK cells co-expressing recombinant full length mGFP-tagged KRAS G12V mutant and mCherry-CAAX assessed as reduction in plasma membrane localization of KRAS mutant incubated for 48 hrs by confocal microscopic analysis; format: cell membranes, Canis lupus familiaris; how it was run: as §1
[3] = system: MDCK; assay: Cytotoxicity against dog MDCK cells at 30 uM; format: functional, cell-based; conditions: Canis lupus familiaris
[4] = system: SK-CO-1; assay: Antiproliferative activity against human SK-CO-1 cells expressing mutant KRAS assessed as reduction in cell growth incubated for 72 hrs by CyQuant proliferation assay; format: functional, cell-based; conditions: SK-CO-1, 72 h
How it was run: (§2)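 Cells seeded in 96-well plates; after 24 h fresh growth medium with 0.1% DMSO vehicle or drug added (highest dose 30 µM for cancer lines), grown 72 h at 37 °C, 5% CO2. Live cell number measured by CyQUANT fluorescence. IC50 from three independent experiments. MEFs were isogenic lines carrying oncogenic BRAF or KRAS.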

[5] = system: MDCK; assay: Inhibition of ASM in dog MDCK cells co-expressing recombinant full length GFP-tagged LactC2 and mCherry-CAAX assessed as reduction in plasma membrane localization of LactC2 incubated for 48 hrs by confocal microscopic analysis; format: cell membranes; conditions: Canis lupus familiaris; how it was run: as §1
[6] = system: NCI-H1299; assay: Antiproliferative activity against human NCI-H1299 cells expressing wild type KRAS assessed as reduction in cell growth incubated for 72 hrs by CyQuant proliferation assay; format: functional, cell-based; conditions: NCI-H1299, 72 h; how it was run: as §2
[7] = system: NCI-H522; assay: Antiproliferative activity against human NCI-H522 cells expressing wild type KRAS assessed as reduction in cell growth incubated for 72 hrs by CyQuant proliferation assay; format: functional, cell-based; conditions: NCI-H522, 72 h; how it was run: as §2
[8] = Antiproliferative activity against human MOH cells expressing KRAS mutant assessed as reduction in cell growth incubated for 72 hrs by CyQuant proliferation assay; format: functional, cell-based; how it was run: as §2
[9] = biological target: T1, Sphingomyelin phosphodiesterase (Homo sapiens) (UniProt P17405); assay: Inhibition of human GFP-tagged ASM expressed in dog MDCK cells using sphingomyelin as substrate at 5 uM incubated for 48 hrs by Amplex Red dye based fluorescence analysis; format: cell-based
T1 sequence (whole entry): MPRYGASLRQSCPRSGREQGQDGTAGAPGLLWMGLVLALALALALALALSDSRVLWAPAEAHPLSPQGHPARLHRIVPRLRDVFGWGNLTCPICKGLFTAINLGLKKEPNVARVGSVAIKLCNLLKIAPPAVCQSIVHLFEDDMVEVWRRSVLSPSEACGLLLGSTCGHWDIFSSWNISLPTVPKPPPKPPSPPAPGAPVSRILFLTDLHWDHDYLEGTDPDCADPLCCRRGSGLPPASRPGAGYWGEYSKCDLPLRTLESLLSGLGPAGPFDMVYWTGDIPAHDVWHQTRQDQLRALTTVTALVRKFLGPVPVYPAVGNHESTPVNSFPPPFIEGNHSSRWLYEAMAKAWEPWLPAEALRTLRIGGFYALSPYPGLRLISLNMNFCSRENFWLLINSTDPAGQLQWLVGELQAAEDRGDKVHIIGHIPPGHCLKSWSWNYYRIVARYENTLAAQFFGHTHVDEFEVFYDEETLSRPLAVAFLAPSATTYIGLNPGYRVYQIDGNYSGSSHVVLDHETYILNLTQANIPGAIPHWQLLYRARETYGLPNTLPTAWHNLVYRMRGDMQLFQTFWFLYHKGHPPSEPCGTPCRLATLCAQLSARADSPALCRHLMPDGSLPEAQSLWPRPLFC
How it was run: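 MDCK cells stably expressing human SMPD1-GFP treated 48 h at 5 µM. Whole-cell lysate, made without DTT, mixed with 50 mM sodium acetate pH 5.0 plus sphingomyelin and held 1 h at 37 °C. pH then raised to 7.4 with Amplex Red mix (100 µM Amplex Red, 2 U/mL HRP, 0.2 U/mL choline oxidase, 8 U/mL alkaline phosphatase, 100 mM Tris pH 8.0), 60 min at 37 °C. Fluorescence read at Ex 540/Em 590 nm. Controls: 0.1 U/mL SMase (positive), buffer alone (negative).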

[10] = system: MDCK; assay: Inhibition of ASM in dog MDCK cells co-expressing recombinant full length mGFP-tagged KRAS G12V mutant and mCherry-CAAX assessed as reduction in plasma membrane localization of KRAS mutant at 1 uM incubated for 48 hrs followed by incubation with recombinant ASM in continued presence of compound for 60 mins by confocal microscopic analysis; format: cell membranes; conditions: Canis lupus familiaris, time 49.0 hrs
How it was run: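 MDCK cells stably co-expressing mGFP-KRAS G12V and mCherry-CAAX seeded on glass coverslips and grown 48 h with or without compound. Medium then replaced with fresh medium containing 2 units/mL recombinant ASM, drug continued, for 60 min. Cells mounted in mowiol and imaged by confocal microscopy. Mislocalization scored by Manders coefficient.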

[11] = system: Ishikawa; assay: Antiproliferative activity against human Ishikawa cells expressing wild type KRAS assessed as reduction in cell growth incubated for 72 hrs by CyQuant proliferation assay; format: functional, cell-based; how it was run: as §2
[12] = system: NCI-H1975; assay: Antiproliferative activity against human NCI-H1975 cells expressing wild type KRAS assessed as reduction in cell growth incubated for 72 hrs by CyQuant proliferation assay; format: functional, cell-based; conditions: NCI-H1975, 72 h; how it was run: as §2
[13] = system: ESS-1; assay: Antiproliferative activity against human ESS-1 cells expressing wild type KRAS assessed as reduction in cell growth upto 30 uM incubated for 72 hrs by CyQuant proliferation assay; format: functional, cell-based; conditions: dose microM <=30, time 72.0 hrs; how it was run: as §2
[14] = system: MEF; assay: Cytotoxicity against mouse MEF cells expressing BRAF V600E mutant and wild type KRAS assessed as reduction in cell growth incubated for 72 hrs by CyQuant proliferation assay; format: functional, cell-based; how it was run: as §2
[15] = system: MDCK; assay: Reduction in expression of human GFP-tagged ASM transfected in dog MDCK cells at 5 uM incubated for 48 hrs by western blot analysis; format: functional, cell-based; conditions: Canis lupus familiaris
How it was run: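 SMPD1-GFP-expressing MDCK cells treated 48 h with 5 µM compound, washed in cold PBS and lysed in Tris pH 7.5 buffer with NaF, EGTA, DTT, vanadate, 1% NP40 and protease inhibitors. 20 µg of protein resolved by SDS-PAGE and immunoblotted. Signals detected by enhanced chemiluminescence and quantified by densitometry.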

[16] = system: MEF; assay: Antiproliferative activity against mouse MEF cells expressing KRAS G12D mutant assessed as reduction in cell growth incubated for 72 hrs by CyQuant proliferation assay; format: functional, cell-based; how it was run: as §2
[17] = system: BXPC-3; assay: Antiproliferative activity against human BXPC-3 cells expressing wild type KRAS assessed as reduction in cell growth incubated for 72 hrs by CyQuant proliferation assay; format: functional, cell-based; conditions: BXPC-3, 72 h; how it was run: as §2
[18] = system: MIA PaCa-2; assay: Antiproliferative activity against human MIA PaCa-2 cells expressing KRAS mutant assessed as reduction in cell growth incubated for 72 hrs by CyQuant proliferation assay; format: functional, cell-based; conditions: MIA PaCa-2, 72 h; how it was run: as §2
[19] = Antiproliferative activity against human MPANC96 cells expressing KRAS mutant assessed as reduction in cell growth incubated for 72 hrs by CyQuant proliferation assay; format: functional, cell-based; conditions: MPANC96, 72 h; how it was run: as §2
[20] = system: MEF; assay: Antiproliferative activity against mouse MEF cells expressing KRAS G12V mutant assessed as reduction in cell growth incubated for 72 hrs by CyQuant proliferation assay; format: functional, cell-based; how it was run: as §2
[21] = system: Caco-2; assay: Antiproliferative activity against human Caco-2 cells expressing wild type KRAS assessed as reduction in cell growth incubated for 72 hrs by CyQuant proliferation assay; format: functional, cell-based; conditions: Caco-2, 72 h; how it was run: as §2
[22] = system: Caenorhabditis elegans; assay: In vivo inhibition of KRAS signaling in Caenorhabditis elegans lin-1 L1 harboring let60 […] mutant assessed as reduction in multi-vulva phenotype measured after 4 to 5 days culturing in buffer containing Escherichia coli OP50 by DIC/Nomarski microscopic analysis; format: functional, organism-based; conditions: dose 0.1-30 µM, time 4-5 day
How it was run: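 let-60 (n1046) or lin-1 L1 larvae cultured in M9 buffer with E. coli OP50 plus DMSO vehicle or compound at 0.1, 0.3, 1, 3, 10 or 30 µM. After 4–5 days, adults were scored for multi-vulva by DIC/Nomarski microscopy.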

[23] = system: KLE; assay: Antiproliferative activity against human KLE cells expressing wild type KRAS assessed as reduction in cell growth upto 30 uM incubated for 72 hrs by CyQuant proliferation assay; format: functional, cell-based; conditions: dose microM <=30, time 72.0 hrs; how it was run: as §2
[24] = system: HEC-1B cell line; assay: Antiproliferative activity against human HEC-1B cells expressing mutant KRAS assessed as reduction in cell growth incubated for 72 hrs by CyQuant proliferation assay; format: functional, cell-based; how it was run: as §2

COc1ccc([C@@H](C)N(C)CC=C(c2ccccc2)c2ccccc2)cc1
Emax [1]: 0.75 | pIC50 [2]: 5.48 | Activity [3]: inactive

COc1ccc([C@H](C)N(CC=C(c2ccccc2)c2ccccc2)CCN2CCN(C)CC2)cc1
Emax [1]: 0.83 | pIC50 [2]: 5.92 | Activity [3]: Active

COc1ccccc1[C@@H](C)N(CC=C(c1ccccc1)c1ccccc1)CCN1CCN(C)CC1
Emax [1]: 0.86 | pIC50 [2]: 5.42 | Activity [3]: Active

COc1ccc([C@@H](C)N(CC=C(c2ccccc2)c2ccccc2)CCN2CCC2)cc1
Emax [1]: 0.69 | pIC50 [2]: 6.30 | Activity [3]: Active

COc1ccc([C@@H](C)N(CC=C(c2ccccc2)c2ccccc2)CCN2CCCCC2)cc1
Emax [1]: 0.83 | pIC50 [2]: 6.22 | Activity [3]: Active

COc1ccc([C@@H](C)N(CC=C(c2ccccc2)c2ccccc2)CCN(C)C)cc1
Emax [1]: 0.66 | pIC50 [2]: 4.95 | Activity [3]: Active

COc1ccc([C@@H](C)N(CC=C(c2ccccc2)c2ccccc2)CCF)cc1
Emax [1]: 0.52 | pIC50 [2]: 5.00 | Activity [3]: inactive

C=CCN(CC=C(c1ccccc1)c1ccccc1)[C@H](C)c1ccc(OC)cc1
Emax [1]: 0.47 | pIC50 [2]: 4.89 | Activity [3]: inactive

COc1ccc([C@@H](C)N(CC=C(c2ccccc2)c2ccccc2)CCN2CCN(C)CC2)cc1
pIC50 [4]: 5.48 | inhibition [5]: Active | pIC50 [6]: 5.09 | pIC50 [7]: 4.55 | pIC50 [8]: 5.43 | inhibition [9]: Active | inhibition [10]: inactive | pIC50 [11]: < 4.52 | pIC50 [12]: < 4.52 | Activity [13]: inactive | pIC50 [14]: 5.12 | inhibition [15]: Active | pIC50 [16]: 5.43 | pIC50 [17]: 5.24 | pIC50 [18]: 5.52 | pIC50 [19]: 5.38 | pIC50 [20]: 5.57 | pIC50 [21]: 5.29 | inhibition [22]: Dose-Dependent Effect | Activity [23]: inactive | Emax [1]: 0.75 | pIC50 [2]: 7.00 | Activity [3]: Active | pIC50 [24]: 5.48

COc1ccc([C@@H](C)N(CC=C(c2ccccc2)c2ccccc2)CCCCN2CCN(C)CC2)cc1
Emax [1]: 0.81 | Activity [3]: Active

COc1ccc([C@@H](C)N(CC=C(c2ccccc2)c2ccccc2)C(=O)CN2CCN(C)CC2)cc1
Emax [1]: 0.51 | pIC50 [2]: 5.15 | Activity [3]: Active

C[C@H](c1ccccc1)N(CC=C(c1ccccc1)c1ccccc1)CCN1CCN(C)CC1
Emax [1]: 0.79 | pIC50 [2]: 6.22 | Activity [3]: Active

C[C@H](c1ccc(F)cc1)N(CC=C(c1ccccc1)c1ccccc1)CCN1CCN(C)CC1
Emax [1]: 0.83 | pIC50 [2]: 5.82 | Activity [3]: Active
